pKd: −log10 of the molar value.
Tests used:
[1] = biological target: T1, Stromal cell-derived factor 1 (Homo sapiens, UniProt P48061); experiment: Binding affinity to His6-SUMO fusion tagged wild type human [U-15N]CXCL12 expressed in Escherichia coli by 2D 1H-15N HMQC NMR spectroscopy
[2] = biological target: T1, Stromal cell-derived factor 1; experiment: Binding affinity to His6-SUMO fusion tagged wild type human [U-15N]CXCL12 expressed in Escherichia coli assessed as induction of chemical shift perturbations to residues at I4/I6 binding site by 2D 1H-15N HMQC NMR spectroscopy
How it was run: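 [U-15N]-CXCL12 WT was made as a His6SUMO fusion in E. coli (Terrific Broth, 1 mM IPTG) and taken from inclusion bodies by Ni-NTA. Combined CSP = ((5ΔδH)2+(ΔδN)2)0.5. Kd came from single-site quadratic fits of the most-perturbed residues, fitted individually and averaged (±SD).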

[3] = biological target: Stromal cell-derived factor 1 (Homo sapiens, UniProt P48061, A65C/L36C)
Stromal cell-derived factor 1 (Homo sapiens, UniProt P48061, A65C/L36C), sequence (P48061 22-93 L57C/A86C limits assumed): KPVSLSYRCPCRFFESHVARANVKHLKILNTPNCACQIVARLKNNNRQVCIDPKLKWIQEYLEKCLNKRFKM

T1 sequence (P48061 whole entry, the tested form may be a part): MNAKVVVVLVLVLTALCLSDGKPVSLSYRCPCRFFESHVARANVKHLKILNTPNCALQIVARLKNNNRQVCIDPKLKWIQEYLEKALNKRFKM

Structure (SMILES)	pKd ([1]; read-out: Kd)	Activity [2] [%]	Kd [1]	pKd [3]
C[C@H](NC(=O)CCn1ccc2c(Cl)cccc21)C(=O)O	2.77	16.7		
O=C(O)CC1c2ccccc2CCN1C(=O)Nc1cccc(F)c1 (stereo unspecified)		12.5		
Cc1ccc(NS(=O)(=O)c2ccc(OCC(=O)O)c(C)c2)cc1C		12.5		
CC(C)O.CCCOc1ccc(C(Nc2ccc(F)cc2)P(=O)(O)O)cc1 (stereo unspecified)			Dose-dependent effect	4.13
